# Source: the M2OR odorant receptor database
# Key:
# Details in all cases: stereoisomer not certain
# OR2L13 (Homo sapiens) = molecular target: T1, OR2L13 (Homo sapiens) (UniProt Q8N349)
# T1 sequence (whole entry): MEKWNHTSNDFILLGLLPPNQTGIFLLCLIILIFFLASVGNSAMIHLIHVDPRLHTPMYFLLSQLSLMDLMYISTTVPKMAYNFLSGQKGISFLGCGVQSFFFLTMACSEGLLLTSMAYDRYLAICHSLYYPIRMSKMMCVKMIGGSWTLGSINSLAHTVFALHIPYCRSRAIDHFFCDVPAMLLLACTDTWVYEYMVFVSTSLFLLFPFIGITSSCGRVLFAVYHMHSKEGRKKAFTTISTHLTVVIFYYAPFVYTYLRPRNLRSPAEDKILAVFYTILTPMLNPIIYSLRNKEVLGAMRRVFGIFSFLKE
# How it was run: (§1)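 Assay methods differ from source to source, frequently being transient luciferase assays in mammalian cell lines. For each receptor–molecule pair, the label responsive (active) applies when the original authors judged the measured signal statistically different from baseline, and non-responsive (inactive) applies otherwise.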
# OR2L2 (Homo sapiens) = molecular target: T2, OR2L2 (Homo sapiens) (UniProt Q8NH16)
# T2 sequence (whole entry): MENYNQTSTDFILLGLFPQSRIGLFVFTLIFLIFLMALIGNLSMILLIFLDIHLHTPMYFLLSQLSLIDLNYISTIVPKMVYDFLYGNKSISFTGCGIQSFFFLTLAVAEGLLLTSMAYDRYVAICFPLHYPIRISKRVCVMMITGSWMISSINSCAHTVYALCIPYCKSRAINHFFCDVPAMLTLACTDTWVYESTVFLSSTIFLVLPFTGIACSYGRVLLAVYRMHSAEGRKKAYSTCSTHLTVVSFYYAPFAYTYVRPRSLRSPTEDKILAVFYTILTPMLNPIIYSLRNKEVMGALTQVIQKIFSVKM
# How it was run: as §1
# OR2L3 (Homo sapiens) = molecular target: T3, OR2L3 (Homo sapiens) (UniProt Q8NG85)
# T3 sequence (whole entry): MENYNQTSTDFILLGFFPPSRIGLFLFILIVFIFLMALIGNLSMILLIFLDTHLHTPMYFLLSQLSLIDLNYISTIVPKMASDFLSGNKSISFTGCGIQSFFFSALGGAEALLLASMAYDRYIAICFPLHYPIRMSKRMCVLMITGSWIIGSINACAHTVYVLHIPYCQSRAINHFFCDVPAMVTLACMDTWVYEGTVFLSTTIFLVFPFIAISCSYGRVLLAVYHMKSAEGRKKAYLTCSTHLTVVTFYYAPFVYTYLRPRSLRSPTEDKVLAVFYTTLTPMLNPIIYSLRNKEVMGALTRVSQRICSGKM
# How it was run: as §1
# OR2L5 (Homo sapiens) = molecular target: T4, OR2L5 (Homo sapiens) (UniProt Q8NG80)
# T4 sequence (whole entry): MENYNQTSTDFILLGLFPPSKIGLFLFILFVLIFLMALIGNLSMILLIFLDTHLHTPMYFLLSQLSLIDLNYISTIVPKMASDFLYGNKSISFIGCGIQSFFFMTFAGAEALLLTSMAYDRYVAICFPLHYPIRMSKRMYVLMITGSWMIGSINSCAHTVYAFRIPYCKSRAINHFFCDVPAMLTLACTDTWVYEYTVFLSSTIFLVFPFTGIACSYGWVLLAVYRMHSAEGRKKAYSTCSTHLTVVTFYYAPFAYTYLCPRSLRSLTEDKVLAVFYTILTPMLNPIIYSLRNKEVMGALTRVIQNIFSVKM
# How it was run: as §1
# OR2L8 (Homo sapiens) = molecular target: T5, OR2L8 (Homo sapiens) (UniProt Q8NGY9)
# T5 sequence (whole entry): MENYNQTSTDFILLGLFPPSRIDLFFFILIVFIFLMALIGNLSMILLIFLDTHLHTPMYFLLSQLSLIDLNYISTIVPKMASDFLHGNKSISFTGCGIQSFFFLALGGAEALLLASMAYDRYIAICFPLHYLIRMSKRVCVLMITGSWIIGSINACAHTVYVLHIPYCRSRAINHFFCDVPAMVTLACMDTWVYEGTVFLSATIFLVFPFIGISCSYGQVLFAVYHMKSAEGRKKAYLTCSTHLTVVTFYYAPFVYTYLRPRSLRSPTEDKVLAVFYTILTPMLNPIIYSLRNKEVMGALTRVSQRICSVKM
# How it was run: as §1
# OR2M2 (Homo sapiens) = molecular target: T6, OR2M2 (Homo sapiens) (UniProt Q96R28)
# T6 sequence (whole entry): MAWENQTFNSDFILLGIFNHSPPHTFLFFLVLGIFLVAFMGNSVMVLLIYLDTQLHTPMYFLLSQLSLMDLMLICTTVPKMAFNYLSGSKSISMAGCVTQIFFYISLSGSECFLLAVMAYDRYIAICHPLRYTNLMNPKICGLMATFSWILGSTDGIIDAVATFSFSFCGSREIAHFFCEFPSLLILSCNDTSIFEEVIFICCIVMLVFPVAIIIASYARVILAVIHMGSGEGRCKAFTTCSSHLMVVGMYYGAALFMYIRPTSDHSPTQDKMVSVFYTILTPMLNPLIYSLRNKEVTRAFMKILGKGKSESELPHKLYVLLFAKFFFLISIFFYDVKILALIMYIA
# How it was run: as §1
# OR2M3 (Homo sapiens) = molecular target: T7, OR2M3 (Homo sapiens) (UniProt Q8NG83)
# T7 sequence (whole entry): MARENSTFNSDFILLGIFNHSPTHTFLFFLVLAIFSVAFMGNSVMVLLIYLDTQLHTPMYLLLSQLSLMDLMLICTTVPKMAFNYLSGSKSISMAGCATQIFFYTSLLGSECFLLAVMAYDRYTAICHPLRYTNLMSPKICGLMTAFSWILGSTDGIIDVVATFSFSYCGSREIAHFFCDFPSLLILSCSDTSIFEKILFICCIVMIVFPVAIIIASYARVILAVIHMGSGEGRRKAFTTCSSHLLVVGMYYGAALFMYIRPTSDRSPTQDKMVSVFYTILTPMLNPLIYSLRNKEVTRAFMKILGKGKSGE
# How it was run: as §1
smiles,measurement,setting,value
Cc1ccc(C(C)C)cc1,odorant receptor agonist call,OR2L13 (Homo sapiens),inactive
CC(C=O)Cc1ccc(C(C)(C)C)cc1 (centres undefined),odorant receptor agonist call,OR2L13 (Homo sapiens),inactive
CCCCCCCCCCCC(=O)OCC,odorant receptor agonist call,OR2L13 (Homo sapiens),inactive
CCCCCC(S)C(C)CO (centres undefined),odorant receptor agonist call,OR2L13 (Homo sapiens),inactive
same,odorant receptor agonist call,OR2L2 (Homo sapiens),inactive
same,odorant receptor agonist call,OR2L3 (Homo sapiens),inactive
same,odorant receptor agonist call,OR2L5 (Homo sapiens),inactive
same,odorant receptor agonist call,OR2L8 (Homo sapiens),inactive
same,odorant receptor agonist call,OR2M2 (Homo sapiens),inactive
same,odorant receptor agonist call,OR2M3 (Homo sapiens),inactive
CCCCCC(=O)C(C)C(C)=O (centres undefined),odorant receptor agonist call,OR2L13 (Homo sapiens),inactive
same,odorant receptor agonist call,OR2L2 (Homo sapiens),inactive
same,odorant receptor agonist call,OR2L3 (Homo sapiens),inactive
same,odorant receptor agonist call,OR2L5 (Homo sapiens),inactive
same,odorant receptor agonist call,OR2L8 (Homo sapiens),inactive
same,odorant receptor agonist call,OR2M2 (Homo sapiens),inactive
same,odorant receptor agonist call,OR2M3 (Homo sapiens),inactive
CCCCCCCC(=O)OC,odorant receptor agonist call,OR2L13 (Homo sapiens),inactive
CCCCCCCCCCCCCCCC(=O)[O-].[H+],odorant receptor agonist call,OR2L13 (Homo sapiens),inactive
CCCCCCCCCCCCCC(=O)OCC,odorant receptor agonist call,OR2L13 (Homo sapiens),inactive
CCCCOCC(C)O (centres undefined),odorant receptor agonist call,OR2L13 (Homo sapiens),inactive
CCCCCCCCCCCCCCC(=O)O,odorant receptor agonist call,OR2L13 (Homo sapiens),inactive
CCCCCCCCCCCCCCCC(=O)OCC,odorant receptor agonist call,OR2L13 (Homo sapiens),inactive
C=CC(O)CCCCC (centres undefined),odorant receptor agonist call,OR2M3 (Homo sapiens),inactive
CCC(C)COC(C)=O (centres undefined),odorant receptor agonist call,OR2M3 (Homo sapiens),inactive
Cc1occc1S,odorant receptor agonist call,OR2M3 (Homo sapiens),inactive
Cc1cccc(O)c1,odorant receptor agonist call,OR2M3 (Homo sapiens),inactive
CC=CC(=O)C(C)CC (centres undefined),odorant receptor agonist call,OR2M3 (Homo sapiens),inactive
CC1CCCCCCCCCCCCC(=O)C1 (centres undefined),odorant receptor agonist call,OR2L13 (Homo sapiens),inactive
same,odorant receptor agonist call,OR2L3 (Homo sapiens),inactive
same,odorant receptor agonist call,OR2L5 (Homo sapiens),inactive
same,odorant receptor agonist call,OR2L8 (Homo sapiens),inactive
same,odorant receptor agonist call,OR2M2 (Homo sapiens),inactive
same,odorant receptor agonist call,OR2M3 (Homo sapiens),inactive
CCC(C)CO (centres undefined),odorant receptor agonist call,OR2L13 (Homo sapiens),inactive
same,odorant receptor agonist call,OR2M3 (Homo sapiens),inactive
CCc1cccc(O)c1,odorant receptor agonist call,OR2M3 (Homo sapiens),inactive
O=C(O)CCc1ccccc1,odorant receptor agonist call,OR2M3 (Homo sapiens),inactive
CC(=O)c1c(C)c([N+](=O)[O-])c(C(C)(C)C)c([N+](=O)[O-])c1C,odorant receptor agonist call,OR2L13 (Homo sapiens),inactive
same,odorant receptor agonist call,OR2L3 (Homo sapiens),inactive
same,odorant receptor agonist call,OR2L5 (Homo sapiens),inactive
same,odorant receptor agonist call,OR2L8 (Homo sapiens),inactive
same,odorant receptor agonist call,OR2M2 (Homo sapiens),inactive
same,odorant receptor agonist call,OR2M3 (Homo sapiens),inactive
C=CC(=C)CCC=C(C)C,odorant receptor agonist call,OR2M3 (Homo sapiens),inactive
CCCCCCC=CCCC=O,odorant receptor agonist call,OR2L13 (Homo sapiens),inactive
same,odorant receptor agonist call,OR2L2 (Homo sapiens),inactive
same,odorant receptor agonist call,OR2L3 (Homo sapiens),inactive
same,odorant receptor agonist call,OR2L5 (Homo sapiens),inactive
same,odorant receptor agonist call,OR2L8 (Homo sapiens),inactive
same,odorant receptor agonist call,OR2M2 (Homo sapiens),inactive
same,odorant receptor agonist call,OR2M3 (Homo sapiens),inactive
CCC1OC(C)=C(O)C1=O (centres undefined),odorant receptor agonist call,OR2L13 (Homo sapiens),inactive
same,odorant receptor agonist call,OR2L2 (Homo sapiens),inactive
same,odorant receptor agonist call,OR2L3 (Homo sapiens),inactive
same,odorant receptor agonist call,OR2L5 (Homo sapiens),inactive
same,odorant receptor agonist call,OR2L8 (Homo sapiens),inactive
same,odorant receptor agonist call,OR2M2 (Homo sapiens),inactive
same,odorant receptor agonist call,OR2M3 (Homo sapiens),inactive
CCC(=O)C(C)=O,odorant receptor agonist call,OR2M3 (Homo sapiens),inactive
CCOC(=O)C1CCCCC1,odorant receptor agonist call,OR2M3 (Homo sapiens),inactive
CC1=CCC2CC1C2(C)C (centres undefined),odorant receptor agonist call,OR2L13 (Homo sapiens),inactive
same,odorant receptor agonist call,OR2M3 (Homo sapiens),inactive
CCC1OC(=O)C(O)=C1C (centres undefined),odorant receptor agonist call,OR2L13 (Homo sapiens),inactive
same,odorant receptor agonist call,OR2L2 (Homo sapiens),inactive
same,odorant receptor agonist call,OR2L3 (Homo sapiens),inactive
same,odorant receptor agonist call,OR2L5 (Homo sapiens),inactive
same,odorant receptor agonist call,OR2L8 (Homo sapiens),inactive
same,odorant receptor agonist call,OR2M2 (Homo sapiens),inactive
same,odorant receptor agonist call,OR2M3 (Homo sapiens),inactive
CC(=O)O,odorant receptor agonist call,OR2L13 (Homo sapiens),inactive
same,odorant receptor agonist call,OR2M3 (Homo sapiens),inactive
CCC(=O)O,odorant receptor agonist call,OR2L13 (Homo sapiens),inactive
same,odorant receptor agonist call,OR2M3 (Homo sapiens),inactive
